According to ChEMBL document CHEMBL1629601, “In vitro susceptibility of field isolates of Leishmania donovani to Miltefosine and amphotericin B: correlation with sodium antimony gluconate susceptibility and implications for treatment in areas of endemicity” (2009):
In brackets after ≈: the same amount, converted by molar mass.

Legend:
Assay type in all cases: functional
Leishmania donovani [1] = experiment: Decrease in LdRoS3 gene expression in Leishmania donovani K111 by RT-PCR method
In short: (§1)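 VL field isolates of L. donovani. Transcript levels of LdMT or LdRos3 were measured by real-time RT-PCR with SYBR green and analysed by the 2−ΔΔCt method. The expression index is the ratio of gene expression to that of the standard L. donovani strain LdAG83, and a decrease is relative to LdAG83. Values are means of three independent experiments.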

Leishmania donovani [2] = experiment: Decrease in LdMT gene expression in Leishmania donovani K132 by RT-PCR method
In short: (§2)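 LdMT transcript levels were measured by real-time RT-PCR with SYBR green and analysed by the 2−ΔΔCt method. They are expressed as an expression index, the ratio relative to reference strain LdAG83, and are the mean of three independent experiments.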

Leishmania donovani [3] = experiment: Decrease in LdMT gene expression in Leishmania donovani K133 by RT-PCR method; in short: as §2
Leishmania donovani [4] = experiment: Decrease in LdMT gene expression in Leishmania donovani K135 by RT-PCR method; in short: as §2
Leishmania donovani [5] = experiment: Decrease in LdRoS3 gene expression in Leishmania donovani K135 by RT-PCR method; in short: as §1
Leishmania donovani [6] = experiment: Decrease in LdMT gene expression in Leishmania donovani K216 by RT-PCR method; in short: as §1
Leishmania donovani [7] = experiment: Decrease in LdRoS3 gene expression in Leishmania donovani K216 by RT-PCR method; in short: as §1
Leishmania donovani [8] = experiment: Decrease in LdMT gene expression in Leishmania donovani K435 by RT-PCR method; in short: as §1
Leishmania donovani [9] = experiment: Decrease in LdMT gene expression in Leishmania donovani K59M20 by RT-PCR method
In short: (§3)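 MIL-resistant M20 parasites were generated by raising the MIL concentration stepwise up to 20 μg/ml. LdMT or LdRos3 expression was quantified by real-time RT-PCR (SYBR green, 2−ΔΔCt method) and reported as an expression index, the ratio to the standard strain LdAG83. A decrease is relative to LdAG83. Values are means of three independent experiments.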

Leishmania donovani [10] = experiment: Decrease in LdRoS3 gene expression in Leishmania donovani K59M20 by RT-PCR method; in short: as §3
Leishmania donovani [11] = experiment: Decrease in LdMT gene expression in Leishmania donovani K417M20 by RT-PCR method; in short: as §3
Leishmania donovani [12] = experiment: Decrease in LdRoS3 gene expression in Leishmania donovani K417M20 by RT-PCR method; in short: as §3
Leishmania donovani [13] = experiment: Antimicrobial activity against Leishmania donovani K417M20 amastigote; conditions: read-out: ED50 (the source's name)
Leishmania donovani [14] = experiment: Antimicrobial activity against Leishmania donovani K417M20 promastigote; conditions: read-out: ED50 (the source's name)
Leishmania donovani [15] = experiment: Antimicrobial activity against Leishmania donovani K133 promastigote; conditions: read-out: ED50 (the source's name)
Leishmania donovani [16] = experiment: Antimicrobial activity against Leishmania donovani K135 amastigote; conditions: read-out: ED50 (the source's name)
Leishmania donovani [17] = experiment: Antimicrobial activity against Leishmania donovani K498 amastigote; conditions: read-out: ED50 (the source's name)
Leishmania donovani [18] = experiment: Antimicrobial activity against Leishmania donovani K481 amastigote; conditions: read-out: ED50 (the source's name)
Leishmania donovani [19] = experiment: Antimicrobial activity against Leishmania donovani K481 promastigote; conditions: read-out: ED50 (the source's name)
Leishmania donovani [20] = experiment: Antimicrobial activity against Leishmania donovani K439 promastigote; conditions: read-out: ED50 (the source's name)
Leishmania donovani [21] = experiment: Antimicrobial activity against Leishmania donovani K439 amastigote; conditions: read-out: ED50 (the source's name)
Leishmania donovani [22] = experiment: Antimicrobial activity against Leishmania donovani K417 amastigote; conditions: read-out: ED50 (the source's name)
Leishmania donovani [23] = experiment: Antimicrobial activity against Leishmania donovani K417 promastigote; conditions: read-out: ED50 (the source's name)
Leishmania donovani [24] = experiment: Antimicrobial activity against Leishmania donovani K251 promastigote; conditions: read-out: ED50 (the source's name)
Leishmania donovani [25] = experiment: Antimicrobial activity against Leishmania donovani K192 promastigote; conditions: read-out: ED50 (the source's name)
Leishmania donovani [26] = experiment: Antimicrobial activity against Leishmania donovani K251 amastigote; conditions: read-out: ED50 (the source's name)
Leishmania donovani [27] = experiment: Antimicrobial activity against Leishmania donovani K192 amastigote; conditions: read-out: ED50 (the source's name)
Leishmania donovani [28] = experiment: Antimicrobial activity against Leishmania donovani K149 promastigote; conditions: read-out: ED50 (the source's name)
Leishmania donovani [29] = experiment: Antimicrobial activity against Leishmania donovani K131 promastigote; conditions: read-out: ED50 (the source's name)
Leishmania donovani [30] = experiment: Antimicrobial activity against Leishmania donovani K59 promastigote; conditions: read-out: ED50 (the source's name)
Leishmania donovani [31] = experiment: Antimicrobial activity against Leishmania donovani K59 amastigote; conditions: read-out: ED50 (the source's name)
Leishmania donovani [32] = experiment: Antimicrobial activity against Leishmania donovani LdAG83 amastigote; conditions: read-out: ED50 (the source's name)
Leishmania donovani [33] = experiment: Antimicrobial activity against Leishmania donovani LdAG83 promastigote; conditions: read-out: ED50 (the source's name)
Leishmania donovani [34] = experiment: Antimicrobial activity against Leishmania donovani K516 promastigote; conditions: read-out: ED50 (the source's name)
Leishmania donovani [35] = experiment: Antimicrobial activity against Leishmania donovani K509 amastigote; conditions: read-out: ED50 (the source's name)
Leishmania donovani [36] = experiment: Antimicrobial activity against Leishmania donovani K509 promastigote; conditions: read-out: ED50 (the source's name)
Leishmania donovani [37] = experiment: Antimicrobial activity against Leishmania donovani K80 amastigote; conditions: read-out: ED50 (the source's name)
Leishmania donovani [38] = experiment: Antimicrobial activity against Leishmania donovani K80 promastigote; conditions: read-out: ED50 (the source's name)
Leishmania donovani [39] = experiment: Antimicrobial activity against Leishmania donovani K111 amastigote; conditions: read-out: ED50 (the source's name)
Leishmania donovani [40] = experiment: Antimicrobial activity against Leishmania donovani K132 amastigote; conditions: read-out: ED50 (the source's name)
Leishmania donovani [41] = experiment: Antimicrobial activity against Leishmania donovani K216 amastigote; conditions: read-out: ED50 (the source's name)
Leishmania donovani [42] = experiment: Antimicrobial activity against Leishmania donovani K216 promastigote; conditions: read-out: ED50 (the source's name)
Leishmania donovani [43] = experiment: Antimicrobial activity against Leishmania donovani K435 amastigote; conditions: read-out: ED50 (the source's name)
Leishmania donovani [44] = experiment: Antimicrobial activity against Leishmania donovani K59M20 amastigote; conditions: read-out: ED50 (the source's name)
Leishmania donovani [45] = experiment: Antimicrobial activity against Leishmania donovani K59M20 promastigote; conditions: read-out: ED50 (the source's name)
Leishmania donovani [46] = experiment: Decrease in LdMT gene expression in Leishmania donovani K59 by RT-PCR method; in short: as §1
Leishmania donovani [47] = experiment: Decrease in LdRoS3 gene expression in Leishmania donovani K59 by RT-PCR method; in short: as §1
Leishmania donovani [48] = experiment: Decrease in LdMT gene expression in Leishmania donovani K131 by RT-PCR method; in short: as §2
Leishmania donovani [49] = experiment: Decrease in LdMT gene expression in Leishmania donovani K149 by RT-PCR method; in short: as §2
Leishmania donovani [50] = experiment: Decrease in LdRoS3 gene expression in Leishmania donovani K149 by RT-PCR method; in short: as §1
Leishmania donovani [51] = experiment: Decrease in LdMT gene expression in Leishmania donovani K192 by RT-PCR method; in short: as §1
Leishmania donovani [52] = experiment: Decrease in LdRoS3 gene expression in Leishmania donovani K192 by RT-PCR method; in short: as §1
Leishmania donovani [53] = experiment: Decrease in LdMT gene expression in Leishmania donovani K251 by RT-PCR method; in short: as §1
Leishmania donovani [54] = experiment: Decrease in LdRoS3 gene expression in Leishmania donovani K251 by RT-PCR method; in short: as §1
Leishmania donovani [55] = experiment: Decrease in LdRoS3 gene expression in Leishmania donovani K417 by RT-PCR method; in short: as §1
Leishmania donovani [56] = experiment: Decrease in LdMT gene expression in Leishmania donovani K429 by RT-PCR method; in short: as §1
Leishmania donovani [57] = experiment: Decrease in LdMT gene expression in Leishmania donovani K439 by RT-PCR method; in short: as §1
Leishmania donovani [58] = experiment: Decrease in LdRoS3 gene expression in Leishmania donovani K439 by RT-PCR method; in short: as §1
Leishmania donovani [59] = experiment: Decrease in LdMT gene expression in Leishmania donovani K516 by RT-PCR method; in short: as §1
Leishmania donovani [60] = experiment: Decrease in LdRoS3 gene expression in Leishmania donovani K516 by RT-PCR method; in short: as §1

`CCCCCCCCCCCCCCCCOP(=O)([O-])OCC[N+](C)(C)C` [MILTEFOSINE] was tested, and the “fold change (FC)” value (Leishmania donovani [1]) was 5.26, the “fold change (FC)” value (Leishmania donovani [2]) was 5.5 and the “fold change (FC)” value (Leishmania donovani [3]) was 1.5. The “fold change (FC)” value (Leishmania donovani [4]) was 2.86, the “fold change (FC)” value (Leishmania donovani [5]) was 1.67 and the “fold change (FC)” value (Leishmania donovani [6]) was 1.4. The “fold change (FC)” value (Leishmania donovani [7]) was 9.43, the “fold change (FC)” value (Leishmania donovani [8]) was 2.67 and the “fold change (FC)” value (Leishmania donovani [9]) was 13.33. For the same molecule, the “fold change (FC)” value (Leishmania donovani [10]) was 100, the “fold change (FC)” value (Leishmania donovani [11]) was 11.3 and the “fold change (FC)” value (Leishmania donovani [12]) was 100. For the same molecule, the EC50 (Leishmania donovani [13]) was greater than 15 µg/mL, the EC50 (Leishmania donovani [14]) was greater than 15 µg/mL and the EC50 (Leishmania donovani [15]) was 0.83 µg/mL (≈ 2.04 µM). It also gave an EC50 (Leishmania donovani [16]) of 0.72 µg/mL (≈ 1.77 µM), an EC50 (Leishmania donovani [17]) of 1.65 µg/mL (≈ 4.05 µM) and an EC50 (Leishmania donovani [18]) of 2.32 µg/mL (≈ 5.69 µM). For the same molecule, the EC50 (Leishmania donovani [19]) was 1.9 µg/mL (≈ 4.66 µM), the EC50 (Leishmania donovani [20]) was 0.87 µg/mL (≈ 2.13 µM) and the EC50 (Leishmania donovani [21]) was 1.07 µg/mL (≈ 2.63 µM). It also gave an EC50 (Leishmania donovani [22]) of 1.9 µg/mL (≈ 4.66 µM), an EC50 (Leishmania donovani [23]) of 1.72 µg/mL (≈ 4.22 µM) and an EC50 (Leishmania donovani [24]) of 0.4 µg/mL (≈ 0.981 µM). It also gave an EC50 (Leishmania donovani [25]) of 1.91 µg/mL (≈ 4.69 µM), an EC50 (Leishmania donovani [26]) of 1.59 µg/mL (≈ 3.9 µM) and an EC50 (Leishmania donovani [27]) of 1.99 µg/mL (≈ 4.88 µM). The EC50 (Leishmania donovani [28]) was 1.56 µg/mL (≈ 3.83 µM), the EC50 (Leishmania donovani [29]) was 0.63 µg/mL (≈ 1.55 µM) and the EC50 (Leishmania donovani [30]) was 1.19 µg/mL (≈ 2.92 µM). For the same molecule, the EC50 (Leishmania donovani [31]) was 1.86 µg/mL (≈ 4.56 µM), the EC50 (Leishmania donovani [32]) was 0.85 µg/mL (≈ 2.09 µM) and the EC50 (Leishmania donovani [33]) was 1.05 µg/mL (≈ 2.58 µM). For the same molecule, the EC50 (Leishmania donovani [34]) was 1.62 µg/mL (≈ 3.97 µM), the EC50 (Leishmania donovani [35]) was 2.16 µg/mL (≈ 5.3 µM) and the EC50 (Leishmania donovani [36]) was 1.94 µg/mL (≈ 4.76 µM). The EC50 (Leishmania donovani [37]) was 1.32 µg/mL (≈ 3.24 µM), the EC50 (Leishmania donovani [38]) was 1.58 µg/mL (≈ 3.88 µM) and the EC50 (Leishmania donovani [39]) was 0.85 µg/mL (≈ 2.09 µM). It also gave an EC50 (Leishmania donovani [40]) of 0.48 µg/mL (≈ 1.18 µM), an EC50 (Leishmania donovani [41]) of 0.91 µg/mL (≈ 2.23 µM) and an EC50 (Leishmania donovani [42]) of 0.76 µg/mL (≈ 1.86 µM). It also gave an EC50 (Leishmania donovani [43]) of 1.08 µg/mL (≈ 2.65 µM), an EC50 (Leishmania donovani [44]) greater than 15 µg/mL and an EC50 (Leishmania donovani [45]) greater than 15 µg/mL. The “fold change (FC)” value (Leishmania donovani [46]) was 2.84, the “fold change (FC)” value (Leishmania donovani [47]) was 4.06 and the “fold change (FC)” value (Leishmania donovani [48]) was 2.43. The “fold change (FC)” value (Leishmania donovani [49]) was 1.08, the “fold change (FC)” value (Leishmania donovani [50]) was 7.69 and the “fold change (FC)” value (Leishmania donovani [51]) was 0.23. The “fold change (FC)” value (Leishmania donovani [52]) was 1.9, the “fold change (FC)” value (Leishmania donovani [53]) was 7.68 and the “fold change (FC)” value (Leishmania donovani [54]) was 52.63. For the same molecule, the “fold change (FC)” value (Leishmania donovani [55]) was 5.02, the “fold change (FC)” value (Leishmania donovani [56]) was 1.26 and the “fold change (FC)” value (Leishmania donovani [57]) was 4.76. For the same molecule, the “fold change (FC)” value (Leishmania donovani [58]) was 3.12, the “fold change (FC)” value (Leishmania donovani [59]) was 8 and the “fold change (FC)” value (Leishmania donovani [60]) was 83.33.
